Screening data (PubChem BioAssay)
TAG inh: inhibitors of triacylglycerol accumulation, primary screen, cell-based, uHTS, fluorescence, H9c2 | 230,000 tested, 0.66% active | inhibition, % at 12.5 µM | AID 651582, 2012 | H9c2 cells, Nile Red lipid (TAG) fluorescence; cells loaded with 200 µM oleic acid;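 active = pattern-corrected inhibition of lipid staining of at least 50% with the nuclear-stain viability signal not falling by more than 50%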;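 note: 0% = DMSO wells and 100% = triacsin C control wells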
Beta apoptosis: inhibitors of cytokine-induced beta cell apoptosis, primary screen, luminescence; INS-1E cytokine-induced death, ATP luminescence, 48 h; percent of positive-control rescue, neutral wells zero; protection from apoptosis, % (no concentration beside the values); 300,000 tested, 0.8% active; AID 435005, 2010;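 active = Every replicate reaches about 75%, or at least half do and their mean reaches it too, limit read from the data; inconclusive = At least half of replicates reach the limit but their mean does not; inactive = Under half of replicates reach the limit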;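 note: 0% = cytokine-treated negative control wells and 100% = positive control rescue; higher means more ATP so stronger rescue from cytokine killing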
A1 inh: caspase 3/7 activation in MEF A1-2A-BIM cells, primary screen, A1 inhibitor project, cell-based, luminescence, HTS. caspase activation, % (concentration not given with the values). 330,000 tested, 0.066% active. Caspase-Glo 3/7 luminescence, 3 h; percent of clofoctol response, vehicle zero. AID 2462, 2010;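 active = over half of replicate activation scores above 10%, or exactly half above 10 with the replicate mean above 10; inconclusive = replicate mean below 10 yet half the replicates above 10; inactive = over half of replicates below 10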
Calb FLC: C. albicans growth inhibition with fluconazole, primary screen, CaCi-2 strain, Alamar Blue fluorescence | C. albicans CaCi-2 + fluconazole, 48 h | growth inhibition, % (concentration not given with the values) | 300,000 tested, 0.57% active | AID 1979, 2009;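 active = growth inhibition above about 58% in most replicates, limit read from the data, passing the limit was not always enough; inconclusive = exactly half the replicates above a set limit; inactive = most replicates below a set limit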;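 note: all wells also contain fluconazole at 8 µg/ml as a sub-toxic cotreatment; 0% = median of DMSO wells and 100% = median of geldanamycin control wells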
T cruzi repl: inhibitors of intracellular T. cruzi growth, primary screen, luminescence, NIH3T3 host cells; T. cruzi beta-gal in NIH3T3, 90 h; inhibition, % (test concentration not listed); 300,000 tested, 1.4% active;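 active = mean inhibition across valid replicates above about 55%, limit read from the data; inconclusive = mean below that limit but half or more replicates reach it; inactive = mean below it, under half of replicates reach it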;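 note: signal also drops with host cell toxicity which is not excluded here; 0% = plate median of DMSO wells and 100% = zero luminescence signal; higher percent means less beta-gal luminescence so fewer parasites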
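System: mouse NIH/3T3 fibroblasts infected with β-gal-expressing T. cruzi Tulahuen C4 / Input: NIH/3T3 cells, 5,000 per well / Buffer or medium: Low-serum DMEM with 2% FBS / Probe or stimulus: 5000 reporter trypomastigotes per well / Schedule: ≥90 h infection period, 3 h prior cell attachment / Measured by: GalScreen luminescence, 60 min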
CSC inhib: cancer stem cell viability inhibitors, primary screen, luminescence; AID 2717, 2010; inhibition, % at 7.5 µM; cancer stem cell-like cells viability; 300,000 tested, 1.1% active; in the data active = inhibition above about 75%; inconclusive = no clear call, values can overlap the other calls; tested in HMLE shEcad cells
H9c2 TAG conf: triacylglycerol accumulation inhibitors, retest, confirmation, cell-based, single concentration, Nile Red fluorescence, H9c2 | shares compounds with TAG inh | H9c2 lipid accumulation; cells loaded with 200 µM oleic acid | inhibition, % at 12.5 µM | 990 tested, 71% active | AID 651629, 2012;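 active = mean inhibition across replicates of 40% or more; inactive = mean inhibition below 40%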;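 note: plate controls were DMSO only wells for no effect and Triacsin C treated wells for full effect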
* marks the source's active call; other numbers are inactive results; ? = inconclusive; nt = no result given. Most compounds without a hit are left out; they make up all but 3.1% or so of the library.

SMILES | TAG inh | Beta apoptosis | A1 inh | Calb FLC | T cruzi repl | CSC inhib | H9c2 TAG conf
Cn1nnc2c[n+](CC(=O)c3ccc(Cl)cc3)cc(Br)c21 | 59* | -7 | 1 | -1 | 8 | 16 | 69*
CCOC(=O)[C@H]1[C@H]2COc3ccc(Cl)cc3[C@@H]2N2C(=O)c3cc(OC)ccc3NC(=O)[C@@]12C | 58* | -5 | -1 | nt | nt | -11 | 41*
CCC(C)(C)NC(=O)C(c1ccc(C)cc1)N(Cc1ccco1)C(=O)CCC(=O)Nc1nccs1 (stereo not given) | 66* | 5 | -1 | 8 | 9 | 6 | 65*
CCc1nn(CC(=O)NCCc2ccc(OC)cc2OC)c(=O)c2cc3occc3n12 | nt | 1 | 1 | -7 | 7 | -15 | nt
O=C(COC(=O)CCC1CCCC1)Nc1cccc(S(=O)(=O)N2CCOCC2)c1 | -12 | 0 | 1 | -2 | -7 | 20 | nt
Cc1cc(NC(=O)CC2CCCC2)n(-c2nc3ccccc3[nH]2)n1 | 59* | 21 | -2 | -4 | 19 | 31 | 54*
Cc1ccc(C2CC(C(F)(F)F)n3ncc(C(N)=O)c3N2)cc1 (stereo not given) | nt | 1 | 1 | -6 | -6 | -2 | nt
O=C(N/N=C/c1c(O)ccc2ccccc12)Nc1ccccc1 | nt | 3 | -1 | -3 | 2 | 15 | nt
COc1ccc(N(CC(=O)Nc2ccc(C(N)=O)cc2)S(=O)(=O)c2ccc(C)c([N+](=O)[O-])c2)cc1 | -12 | -11 | -1 | 2 | 5 | -17 | nt
COCC(=O)NC(c1ccccc1)c1ccccc1 | 3 | nt | 1 | 3 | 4 | -1 | nt
Cc1noc(C)c1COc1cccc(C(=O)OCC(=O)N2CC(=O)Nc3ccccc32)c1 | 66* | 16 | 1 | -14 | 15 | 54 | 89*
COc1ccc(CNC(=O)OCCN2CCN(S(=O)(=O)c3ccc(C)cc3)CCC2=O)cc1 | 72* | -10 | 0 | 4 | -4 | -4 | 1
C=CC[C@@H](CC(=O)N[C@H](CO)Cc1ccccc1)C(=O)N[C@H](COC(=O)[C@@H](CC=C)Cc1ccc(F)cc1)C(C)(C)C | 95* | 1 | -1 | nt | nt | 5 | 38
COCCCNC(=O)C[C@H]1C[C@H](C(=O)N(C(C)C)C(C)C)[C@@]2(C)c3[nH]c4ccc(Cl)cc4c3CCN2C1=O | 15 | nt | nt | nt | nt | nt | nt
COc1ccc(NC(=O)c2nc[nH]c2C(=O)N[C@@H](C)C(=O)OC(C)(C)C)cc1 | -13 | 2 | 0 | 2 | 13 | nt | nt
Nc1cc2c(cc1Cl)-c1ccc(Cl)cc1C2 | 11 | nt | nt | nt | nt | nt | nt
COc1cccc(CN2CCC2(C)C(=O)NCCc2ccccn2)c1OC (stereo not given) | 14 | nt | nt | nt | nt | nt | nt
O=C(NCc1cccnc1)c1sc2cc(Cl)ccc2c1Cl | nt | -12 | 0 | 3 | 42 | -4 | nt
O=C(COc1ccc(Br)cc1CNC1CCCCC1)NCCc1ccccc1 | 59* | 21 | 0 | -7 | 23 | 5 | 39
CCCCC[C@@H](/C=C/C1C(=O)C=C[C@H]1C/C=C\CCCC(=O)OC)OC(C)=O (stereo not given in full) | 9 | nt | nt | nt | nt | nt | nt
O=C(c1ccc(F)cc1)C1CCN(C(=O)NC2CCCCC2)CC1 | 50* | 2 | 1 | -3 | 2 | -6 | 29
CCOc1ccc(CC2c3cc(OCC)c(OCC)cc3CCN2C(=O)c2cc(OC)c(OC)c(OC)c2)cc1OCC (stereo not given) | 62* | 4 | 0 | 5 | 10 | -4 | 36
COc1cc2c(cc1OC)C(COc1ccccc1OC)N(C(=O)C(C)C)CC2 (stereo not given) | 24 | -1 | 0 | 0 | 2 | -12 | nt
CCCSc1ccc2nc(NC(=O)OC)[nH]c2c1 | 58* | 28 | -2 | nt | 20 | 47 | 60*
COC(=O)c1cc(S(=O)(=O)N2CCOCC2)c(Cl)cc1N1CCOCC1 | nt | -3 | 1 | -5 | -12 | -9 | nt
SMILES | TAG inh | Beta apoptosis | A1 inh | Calb FLC | T cruzi repl | CSC inhib | H9c2 TAG conf
Clc1ccc(-c2csc(NNC3=NCCCCC3)n2)cc1 | 148* | 11 | 0 | -11 | 16 | 16 | 132*
O=c1c2c3nc4ccccc4nc3n(/N=C/c3ccccn3)c2ncn1-c1ccccc1 | 72* | -6 | 0 | 1 | -23 | 35 | 71*
COc1cc(C)c2sc3ccccc3c(=O)c2c1NCCN(C)C | 70* | nt | nt | nt | nt | nt | 64*
COc1cccc(Nc2nc(C(N)Cc3ccc(C(F)(F)F)cc3)cs2)n1 (stereo not given) | 72* | nt | nt | nt | nt | nt | 37
Cc1ccc(Cc2nnc(SCC(=O)Nc3ccccc3)n(N)c2=O)cc1 | 52* | nt | -1 | 1 | 2 | -9 | 62*
CSCCC(NC(=O)COc1ccccc1)C(=O)N1CC(C)OC(C)C1 (stereo not given) | -13 | -9 | 1 | nt | nt | -17 | nt
CC(NC(=O)CSc1ncccn1)c1ccc(Cl)cc1Cl (stereo not given) | 17 | -4 | 0 | -24 | -2 | 11 | nt
CC(C)CN(CCCNC(=O)CN1C(=O)COc2ccc(S(=O)(=O)N3CCOCC3)cc21)CC(C)C | nt | 0 | -1 | -3 | -20 | -12 | nt
COc1ccc(N2CCN(C(=O)COC(=O)c3ccc(C)o3)CC2)cc1 | -23 | nt | 0 | 0 | -2 | -12 | nt
S=C(N/N=C/c1cccs1)NC1CC2CCC1C2 (stereo not given) | 54* | nt | 0 | 27 | 13 | 10 | 56*
OC[C@@H]1CN(CCN2CCOCC2)C[C@H](n2cnc3c(NC4CCC4)ncnc32)O1 | -7 | nt | nt | nt | nt | nt | nt
Cc1cc(N/N=C/c2cccc([N+](=O)[O-])c2)nc(-n2nc(C)cc2C)n1 | 71* | 59 | -1 | -12 | -55 | 29 | 16
O=C(Nc1ccc2oc(-c3cccnc3)nc2c1)c1cc2ccccc2o1 | 52* | -2 | 0 | 57 | -2 | -5 | 25
CCc1nnc(NC(=O)c2ccc(S(=O)(=O)N3CCCc4ccccc43)cc2)o1 | nt | 7 | 1 | -9 | 60* | -13 | nt
COc1ccc(N2CCN(CC(=O)c3c(C)n(C)c4ccc(OC)cc34)CC2)cc1 | 55* | -2 | 0 | 0 | 27 | -1 | -92
